Measured values published in publication PMC4462344 (Cancer Science, 2014).
Several values for one entry are separate records, joined by “and”; a condition that tells them apart may be missing. Equal entries are not always repeated. Marks after values point to notes of the source that are not given here.

Assays:
Assay type in all cases: in vivo, Japanese CRPC patients
[1] = Plasma abiraterone acetate and abiraterone pharmacokinetics
Procedure, shortened: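 Venous blood was drawn at predose and 0.5–12 h after dosing on cycle 1 days 1, 7 and 15 (monotherapy days 1–7; prednisone 5 mg twice daily from day 8), plus 24-h and trough samples. Samples were taken on NaF, spun at 1300 g and 4°C for 10 min, and stored at −20°C. Assay was validated LC/MS/MS (LLOQ 0.220 ng/mL). Cmax, tmax and AUC24 came from non-compartmental analysis.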

[2] = system: castration-resistant prostate cancer; experiment: Efficacy: objective tumor response by RECIST
Procedure, shortened: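 Patients with measurable lesions were assessed for objective tumour response by RECIST. Dosing was once-daily oral abiraterone acetate (250, 500 or 1000 mg, the 1000 mg given 1 h premeal or 2 h postmeal) in 28-day cycles, with prednisone 5 mg twice daily added from cycle 1 day 8 onward.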

testosterone = experiment: Pharmacodynamics: serum testosterone concentration
Procedure, shortened: (§1)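 Serum corticosterone, 11-deoxycorticosterone, testosterone and DHEA-S were measured at baseline and on days 2 and 8 of cycle 1. Abiraterone acetate was given orally once daily after an overnight fast, with no food for ≥1 h after dosing. It was given alone days 1–7, then with prednisone 5 mg twice daily. Results are summarised as change from baseline.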

11-deoxycorticosterone = experiment: Pharmacodynamics: serum 11-deoxycorticosterone concentration
Procedure, shortened: as §1

corticosterone = experiment: Pharmacodynamics: serum corticosterone concentration
Procedure, shortened: as §1

[3] = system: prostate-specific antigen (PSA); experiment: Efficacy: PSA response; conditions: for patients who achieved ≥50% PSA decline from baseline at one or more evaluation time points: entire treatment period; for mean percentage change from baseline in PSA levels: week 12
Procedure, shortened: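 Oral abiraterone acetate given once daily in 28-day cycles to chemotherapy-naïve patients on continued LHRH agonist or post-orchiectomy: monotherapy days 1–7 of cycle 1, then with prednisone 5 mg twice daily. PSA measured at screening and day 1 of each cycle. Response was a ≥50% fall from baseline confirmed to persist ≥4 weeks, per PCWG2.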

[4] = system: dehydroepiandrosterone sulfate (DHEA-S); experiment: Pharmacodynamics: serum DHEA-S concentration
Procedure, shortened: as §1

[5] = Cycle 1 Day 2, 1000 (+2 h) mg (n = 6)
[6] = Cycle 1 Day 2, 1000 (−1 h) mg (n = 6)
[7] = Cycle 1 Day 8, 1000 (+2 h) mg (n = 6)
[8] = Cycle 1 Day 8, 1000 (−1 h) mg (n = 6)

For `C[C@]12CC[C@H](O)CC1=CC[C@@H]1[C@@H]2CC[C@]2(C)C(c3cccnc3)=CC[C@@H]12` [abiraterone], the “mean Cmax and AUC24 of abiraterone, 2 h postmeal versus 1 h premeal” value ([1]; 1000 mg cohort, overall) was 3.1–6.0 times, the “abiraterone Cmax and AUC24, 2 h postmeal versus 1 h premeal” value ([1]; AA 1000 mg multiple doses) was “approximately threefold to sixfold” and the “accumulation index for AUC24 of abiraterone” value ([1]; irrespective of dose) was 1.40–1.69. The “accumulation index for Cmax of abiraterone” value ([1]; irrespective of dose) was 1.31–1.74 and the “time at which steady state of plasma abiraterone was reached” value ([1]; regardless of dose) was ≤ 7 days.

In the case of `CC(=O)O[C@H]1CC[C@@]2(C)C(=CC[C@@H]3[C@@H]2CC[C@]2(C)C(c4cccnc4)=CC[C@@H]32)C1` [Abiraterone acetate], the “patients in whom the disease had progressed (RECIST)” value ([2]; 250 mg) is reported as 1 patients, the “patients with stable disease (RECIST)” value ([2]; 250 mg) is reported as 1 patients and the “patients with partial response (RECIST)” value ([2]; 500 mg) is reported as 1 patients. For the same molecule, the “patients with stable disease (RECIST)” value ([2]; 500 mg) was 2 patients, the “patients in whom the disease had progressed (RECIST)” value ([2]; 1000 (+2 h) mg) was 1 patients and the “patients with partial response (RECIST)” value ([2]; 1000 (−1 h) mg) was 1 patients. For the same molecule, the “patients with stable disease (RECIST)” value ([2]; 1000 (−1 h) mg) was 2 patients, the “patients in whom the disease had progressed (RECIST)” value ([2]; all cohorts) was 2 patients and the “patients with partial response (RECIST)” value ([2]; all cohorts) was 2 patients. The “patients with stable disease (RECIST)” value ([2]; all cohorts) was 5 patients, the “plasma AA concentrations” value ([1]; most plasma concentrations, all cohorts, LLOQ 0.220 ng/mL) was “below the quantification limit” and the “Testosterone, mean (SD) change from baseline” value (“Testosterone, mean (SD) change” for short) (testosterone; Cycle 1 Day 2, 250 mg (n = 9)) was −3.6 (3.64) ng/dL. The “Testosterone, mean (SD) change” value (testosterone; Cycle 1 Day 2, 500 mg (n = 6)) was −4.8 (3.06) ng/dL, the “Testosterone, mean (SD) change” value (testosterone; [5]) was −7.5 (1.87) ng/dL and the “Testosterone, mean (SD) change” value (testosterone; [6]) was −8.0 (3.22) ng/dL. For the same molecule, the “Testosterone, mean (SD) change” value (testosterone; Cycle 1 Day 8, 250 mg (n = 9)) was −6.2 (4.06) ng/dL, the “Testosterone, mean (SD) change” value (testosterone; Cycle 1 Day 8, 500 mg (n = 6)) was −8.2 (3.82) ng/dL and the “Testosterone, mean (SD) change” value (testosterone; [7]) was −9.2 (2.32) ng/dL. For the same molecule, the “Testosterone, mean (SD) change” value (testosterone; [8]) was −10.8 (6.21) ng/dL, the “mean change from baseline in testosterone levels, range over cohorts” value (testosterone; day 8 in cycle 1, 250-1000 mg) was -10.8 to -6.2 ng/dL and the “11-deoxycorticosterone, mean (SD) change from baseline” value (11-deoxycorticosterone; Cycle 1 Day 2, 250 mg (n = 8)) was 22.9 (10.13) ^† ng/dL. The “11-deoxycorticosterone, mean (SD) change from baseline” value (11-deoxycorticosterone; Cycle 1 Day 2, 500 mg (n = 6)) was 40.3 (16.79) ng/dL, the “11-deoxycorticosterone, mean (SD) change from baseline” value (11-deoxycorticosterone; [5]) was 45.7 (61.09) ng/dL and the “11-deoxycorticosterone, mean (SD) change from baseline” value (11-deoxycorticosterone; [6]) was 36.3 (17.22) ng/dL. For the same molecule, the “11-deoxycorticosterone, mean (SD) change from baseline” value (11-deoxycorticosterone; Cycle 1 Day 8, 250 mg (n = 8)) was 45.9 (13.35) ^† ng/dL, the “11-deoxycorticosterone, mean (SD) change from baseline” value (11-deoxycorticosterone; Cycle 1 Day 8, 500 mg (n = 6)) was 78.8 (36.41) ng/dL and the “11-deoxycorticosterone, mean (SD) change from baseline” value (11-deoxycorticosterone; [7]) was 112.3 (65.15) ng/dL. The “11-deoxycorticosterone, mean (SD) change from baseline” value (11-deoxycorticosterone; [8]) was 79.2 (51.53) ng/dL, the “Corticosterone, mean (SD) change from baseline” value (corticosterone; Cycle 1 Day 2, 250 mg (n = 9)) was 1097.1 (687.41) ng/dL and the “Corticosterone, mean (SD) change from baseline” value (corticosterone; Cycle 1 Day 2, 500 mg (n = 6)) was 2914.8 (1543.83) ng/dL. For the same molecule, the “Corticosterone, mean (SD) change from baseline” value (corticosterone; [5]) was 4227.3 (2814.68) ng/dL, the “Corticosterone, mean (SD) change from baseline” value (corticosterone; [6]) was 1957.2 (1008.74) ng/dL and the “Corticosterone, mean (SD) change from baseline” value (corticosterone; Cycle 1 Day 8, 250 mg (n = 9)) was 2015.2 (769.39) ng/dL. The “Corticosterone, mean (SD) change from baseline” value (corticosterone; Cycle 1 Day 8, 500 mg (n = 6)) was 4086.5 (2478.82) ng/dL, the “Corticosterone, mean (SD) change from baseline” value (corticosterone; [7]) was 6426.2 (2212.64) ng/dL and the “Corticosterone, mean (SD) change from baseline” value (corticosterone; [8]) was 5147.8 (1642.75) ng/dL. The PSA response rate ([3]; 250 mg cohort) was 67%, the PSA response rate ([3]; 500 mg cohort, listed as AA) was 50% and the PSA response rate ([3]; 1000 (+2 h) mg cohort, listed as AA) was 83% and 83.3%. For the same molecule, the PSA response rate ([3]; 1000 (−1 h) mg cohort, listed as AA) was 67% and 66.7%, the “patients with ≥50% PSA decline confirmed to be maintained for at least 4 weeks” value ([3]; all cohorts) was 18/27 and the “overall PSA response rate” value ([3]; all cohorts (N = 27), ≥50% decline maintained ≥4 weeks) was 67%. For the same molecule, the “patients from each dose-group with ≥50% PSA reduction” value ([3]; each dose-group) was “At least 3 patients”, the “patients who achieved ≥50% PSA decline from baseline at one or more evaluation time points” value (“patients who achieved ≥50% PSA decline” below) ([3]; 250 mg) was 7 patients and the “patients who achieved ≥50% PSA decline” value ([3]; 500 mg) was 3 patients. For the same molecule, the “patients who achieved ≥50% PSA decline” value ([3]; 1000 (+2 h) mg) was 5 patients, the “patients who achieved ≥50% PSA decline” value ([3]; 1000 (−1 h) mg) was 5 patients and the “patients who achieved ≥50% PSA decline” value ([3]; all cohorts) was 20/27. The “mean percentage change from baseline in PSA levels” value (“mean percentage change” below) ([3]; 250 mg) was −51.2%, the “mean percentage change” value ([3]; 500 mg) was −29.1% and the “mean percentage change” value ([3]; 1000 mg (+2 h)) was −37.6%. The “mean percentage change” value ([3]; 1000 mg (−1 h)) was −60.4%, the “DHEA-S, mean (SD) change from baseline” value ([4]; Cycle 1 Day 2, 250 mg (n = 9)) was −19.1 (13.49) ug/dL and the “DHEA-S, mean (SD) change from baseline” value ([4]; Cycle 1 Day 2, 500 mg (n = 6)) was −28.3 (24.32) ug/dL. For the same molecule, the “DHEA-S, mean (SD) change from baseline” value [4, 5] was −53.3 (34.14) ug/dL, the “DHEA-S, mean (SD) change from baseline” value [4, 6] was −59.7 (49.87) ug/dL and the “DHEA-S, mean (SD) change from baseline” value ([4]; Cycle 1 Day 8, 250 mg (n = 9)) was −35.7 (25.51) ug/dL. The “DHEA-S, mean (SD) change from baseline” value ([4]; Cycle 1 Day 8, 500 mg (n = 6)) was −38.5 (37.31) ug/dL, the “DHEA-S, mean (SD) change from baseline” value [4, 7] was −76.8 (54.02) ug/dL and the “DHEA-S, mean (SD) change from baseline” value [4, 8] was −95.3 (77.99) ug/dL.
